Screening data from PubChem BioAssay.
ANO1 block – blocks the mouse calcium-activated chloride channel TMEM16A; HEK293 TMEM16A/YFP iodide influx fluorescence, ionomycin; normalized B-score (activity score, 25-100; higher = stronger inhibition) at 10 µM; 310,000 tested, 1.2% active;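 active means ratio plate-corrected score three or more library SD toward inhibition, starting fluorescence score within five deviations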;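 further: score derived from kinetic fluorescence span divided by baseline fluorescence per well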
MC4R antagonist – human MC4R antagonism in cAMP assay; P32245; MC4R-expressing cells, MTII-stimulated cAMP, LANCE TR-FRET; inhibition, % at 6.5 µM; 360,000 tested, 0.48% active; AID 540295;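 active means inhibition above its plate's cutoff, the mean of tested wells on that plate plus 3 SD, cut at about 29% in these data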;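 further: 0% = Melanotan II alone and 100% = Melanotan II plus saturating MCL0020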
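System: U2OS-MC4R stable cell line; Technique: Eu-cAMP/anti-cAMP TR-FRET, emission 671 nm; Repeats: single well per compound; Also added: Melanotan II; Dosing: one concentration, 6.5 µM nominal; Schedule: 30-min compound, 1-h challenge, 1-h detection, room temperature.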
MC4R ag barr – activates human MC4R beta-arrestin recruitment. activation, % at 8.9 µM. P32245. 360,000 tested, 0.98% active. U2OS MC4R beta-arrestin complementation, luminescence; percent of melanotan II response, DMSO zero;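 active means activation above a per-plate cutoff, the mean activation of sample wells on that plate plus 3 SD, cut at about 8% in these data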
CSC inhib – cancer stem cell inhibition; inhibition, % at 7.5 µM; 300,000 tested, 1.1% active; cancer stem cell-like cells viability, luminescence; in the data active means inhibition above about 75%; inconclusive means no clear call, values can overlap the other calls; tested in HMLE shEcad cells
TMEM16A act – activators or potentiators of mouse TMEM16A chloride channel. B-score at 10 µM. 340,000 tested, 0.3% active. AID 623877. HEK293 TMEM16A/YFP-H148Q/I152L, iodide quench fluorescence; stronger effect = lower value. Q8BHY3;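 active means fluorescence-ratio B-score plate-corrected deviation score at least 3 library SD below zero, with starting fluorescence score within 5 deviations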;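 further: channel opened by trigger with iodide after compound preincubation; score built on the fluorescence ratio of max minus min over baseline; more negative score means more quench and so TMEM16A activation or potentiation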
Beta cell apopt – blocks beta cell apoptosis; INS-1E cytokine-induced death, ATP luminescence, 48 h; percent of positive-control rescue, neutral wells zero; protection from apoptosis, % (no concentration beside the values); AID 435005; 300,000 tested, 0.8% active;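 active means Every replicate reaches about 75%, or at least half do and their mean reaches it too, limit read from the data; inconclusive means At least half of replicates reach the limit but their mean does not; inactive means Under half of replicates reach the limit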;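 further: 0% = cytokine-treated negative control wells and 100% = positive control rescue; higher means more ATP so stronger rescue from cytokine killing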
MC4R barr ag – human MC4R beta-arrestin agonism confirmation; shares compounds with MC4R ag barr; U2OS MC4R beta-arrestin recruitment, luminescence; scaled DMSO 0%, Melanotan II 100%; activation, % at 8.9 µM; 2,400 tested, 31% active; AID 602192;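 active means mean activation across replicates above the hit cutoff set in the earlier primary screen, cut at about 8% in these data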
MOR DOR agonist – OPRM1-OPRD1 heterodimer agonism counter-screen; shares compounds with MC4R ag barr; U2OS PathHunter beta-arrestin, beta-gal luminescence; percent of deltorphin B response, DMSO zero; activation, % at 9.2 µM; 2,400 tested, 5.8% active;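 active means mean activation across replicates exceeds the hit threshold derived in the earlier primary screen, cut at about 18% in these data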;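 further: 100% = deltorphin B at 0.9 µM final and 0% = DMSO alone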
Target sequence (P35372 whole entry, looked up): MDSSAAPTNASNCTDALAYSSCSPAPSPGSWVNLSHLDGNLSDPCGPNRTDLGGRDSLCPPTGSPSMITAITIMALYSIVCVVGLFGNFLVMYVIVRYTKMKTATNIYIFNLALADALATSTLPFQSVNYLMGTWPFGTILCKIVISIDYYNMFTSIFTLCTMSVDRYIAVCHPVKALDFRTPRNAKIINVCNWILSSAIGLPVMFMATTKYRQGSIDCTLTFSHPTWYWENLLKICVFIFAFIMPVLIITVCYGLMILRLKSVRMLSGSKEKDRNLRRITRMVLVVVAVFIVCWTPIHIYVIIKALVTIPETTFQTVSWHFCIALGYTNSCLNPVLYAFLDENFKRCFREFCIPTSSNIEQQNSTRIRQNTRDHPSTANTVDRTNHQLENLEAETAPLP
Target sequence (P41143 whole entry, looked up): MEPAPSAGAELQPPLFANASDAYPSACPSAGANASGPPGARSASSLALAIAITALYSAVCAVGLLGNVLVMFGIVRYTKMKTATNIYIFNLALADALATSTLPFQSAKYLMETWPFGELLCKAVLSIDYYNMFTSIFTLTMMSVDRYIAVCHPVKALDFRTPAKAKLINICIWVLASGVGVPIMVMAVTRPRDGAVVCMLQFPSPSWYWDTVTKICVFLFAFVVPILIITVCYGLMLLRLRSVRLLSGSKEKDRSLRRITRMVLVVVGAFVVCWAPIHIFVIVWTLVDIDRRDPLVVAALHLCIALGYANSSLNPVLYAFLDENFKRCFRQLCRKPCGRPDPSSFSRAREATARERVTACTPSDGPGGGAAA
Starred values were filed as active, the others as inactive; i = inactive; ? = inconclusive; . = no result shown; ! = not confirmed by another sample. Compounds with a hit are over-represented: about 3.8% of the library has one in this group of screens.

SMILES | ANO1 block | MC4R antagonist | MC4R ag barr | CSC inhib | TMEM16A act | Beta cell apopt | MC4R barr ag | MOR DOR agonist
O=[N+]([O-])c1ccc(NN=Cc2ccc(O)cc2O)nc1 | . | -3.2 | -6.4 | . | i | . | . | .
Cc1ccc(N2C(=O)/C(=C/c3cccnc3)SC2=S)cc1 | i | 2.6 | 15.4* | 5.5 | i | -0.6 | 8.1 | 4.2
Cc1ccc(CNC(=O)Cn2c(=O)c3sccc3n(Cc3ccc([N+](=O)[O-])cc3)c2=O)cc1 | i | 15.3 | 14.2* | -5.7 | i | 0.3 | -3.1 | 3.4
COc1ccc(NC(=O)c2c(-c3ccccc3)noc2C)c(OC)c1 | i | 2.3 | 1.7 | 18.2 | i | -1.5 | . | .
CCC(=O)NC(Nc1sc2c(c1C(=O)OC)CCCC2)(C(F)(F)F)C(F)(F)F | i | 8.9 | 14.6* | 11.3 | i | -5.4 | -1.4 | 5.1
NC(Cc1ccc(C(F)(F)F)cc1)c1csc(NC(=O)Nc2ccccc2Cl)n1 (centres undefined) | . | 8.0 | 15.1* | . | . | . | 19.0* | 9.4
CCC12CCCN3CCC4(C(=C(C(=O)OC)C1)Nc1ccccc14)C32 (centres undefined) | . | -9.2 | 10.4* | . | i | . | 6.3 | 11.3
Cc1ccc(-n2nc3c4c(cccc4c2=O)-c2ccccc2-3)cc1 | i | 7.6 | 20.7* | 2.3 | i | 4.2 | 10.2* | 5.5
O=S(=O)(Nc1ccc(O)c(Sc2nc3ccccc3s2)c1)c1ccc(F)cc1 | i | 15.1 | 0.8 | -1.6 | i | -8.3 | . | .
O=c1[nH]c2cc(C(F)(F)F)ccc2n1-c1cc(C(F)(F)F)ccc1O | i | -7.3 | 10.2* | 3.4 | i | 2.8 | 0.8 | 9.7
Cc1ccc(S(=O)(=O)N2CCOCC2)c2nsnc12 | i | -0.6 | -0.3 | -5.9 | i | -2.3 | . | .
O=C(Nc1cnn(Cc2ccc(Cl)cc2Cl)c1)c1cc(-c2cccs2)on1 | i | -0.9 | 20.7* | 17.1 | i | 15.2 | 2.2 | 4.2
CCc1cc2cc(C)c(C)cc2nc1SCC(=O)Nc1cc(C)on1 | i | 10.9 | 1.1 | -7.2 | i | 5.0 | . | .
CCN1CCN(Cc2ccc(NC(=O)c3ccc(C)c(NC(=O)C(=O)c4c[nH]c5ccccc45)c3)cc2C(F)(F)F)CC1 | i | 7.3 | 21.6* | 101.7*! | i | 110.4* | 20.9* | 10.3
C[C@H](CO)N1C[C@H](C)[C@@H](CN(C)S(=O)(=O)c2cccs2)Oc2c(NC(=O)CCC(F)(F)F)cccc2C1=O | . | 7.3 | -1.5 | -9.8 | i | 0.6 | . | .
Cc1[nH]nc2nc(SCC(=O)NC3CCCCC3)n(-c3ccc(Br)cc3)c(=N)c12 | i | 19.8 | 16.6* | ? | i | 52.5 | 7.6 | 23.1*
C=CCn1c(SCC(=O)Nc2ccc(OC)cc2)nc2ccccc2c1=O | i | 1.6 | 14.9* | -6.9 | i | 4.5 | -1.5 | 1.2
O=C(CCCCCn1c(=S)[nH]c2ccccc2c1=O)NCc1ccc2c(c1)OCO2 | i | 14.8 | 10.1* | 2.0 | i | -1.3 | 2.2 | 2.5
O=S(=O)(Nc1cc2nc3ccccc3nc2n1Cc1ccccc1)c1ccc(Cl)cc1 | i | -9.1 | 14.6* | 112.3* | i | 2.9 | 10.2* | 10.2
COc1cccc(N2CCN(C(=O)CCCCCn3c(=S)[nH]c4cc5c(cc4c3=O)OCO5)CC2)c1 | i | -1.6 | 34.6* | 15.3 | i | 22.7 | 13.6* | 21.4*
COc1ccccc1OCC(=O)Nc1cccc(-c2nc3ccccc3o2)c1 | i | 8.7 | 15.3* | -0.8 | i | -4.4 | 5.4 | 3.2
COc1cccc(-c2sc3ccc(OC)cc3c2-c2cc(F)cc(OC)c2)c1 | . | 13.2 | -0.1 | 25.5 | i | -4.4 | . | .
Cc1nc2cc(Cl)c([N+](=O)[O-])cc2s1 | i | -11.3 | 1.4 | -13.7 | i | 1.8 | . | .
O=C(CCCOc1ccc(Cl)cc1)NCCc1ccccc1 | i | -2.2 | -1.2 | -3.5 | i | -3.5 | . | .
CCN1CCN(c2cc(-c3ccccc3)nc3cc(-c4cccc(F)c4)nn23)CC1 | i | 14.4 | 12.3* | ? | i | 8.0 | 2.4 | 13.7
SMILES | ANO1 block | MC4R antagonist | MC4R ag barr | CSC inhib | TMEM16A act | Beta cell apopt | MC4R barr ag | MOR DOR agonist
CCN(c1ccc(OC)cc1)S(=O)(=O)c1ccc2c(c1)CC(C)N2C(=O)C1CC1 (centres undefined) | i | 5.3 | -2.1 | -11.9 | i | 1.9 | . | .
Cc1ccc(Cn2c(N3CCN(C)CC3)nc3c2c(=O)[nH]c(=O)n3C)cc1 | i | 4.0 | -0.9 | 10.8 | i | -4.9 | . | .
O=C(N/N=C/c1ccncc1)c1sc2ccccc2c1Cl | i | 1.6 | -2.1 | -15.4 | i | -1.2 | . | .
Cc1ccc(C(C)C)c(OCc2ccc(C(=O)N/N=C/c3ccc(O)c(O)c3)cc2)c1 | i | 18.1 | 20.0* | 108.6* | i | -2.7 | 9.0* | 6.1
O=C(CCSc1nnc2ccccn12)Nc1ccc(F)cc1 | i | 8.5 | -0.2 | 3.0 | i | -3.5 | . | .
C[C@H]1COC(=O)[C@H](CC(=O)OC(C)(C)C)C/C=C\C[C@@H](CC(=O)N[C@@H](CO)Cc2ccccc2)C(=O)N1 | . | 4.4 | -0.7 | -7.4 | i | 0.9 | . | .
Cc1ccccc1C(=O)NNC(=O)C(=O)N1CCCCC1 | i | -1.7 | 0.3 | -8.6 | i | -5.3 | . | .
CCCCNC(=O)C1(C)CCCCN1Cc1ccc2ccccc2c1 (centres undefined) | . | 9.8 | 1.7 | . | . | . | . | .
Cc1cccc(Nc2ncnc3onc(-c4cccc(Cl)c4)c23)c1 | i | 6.0 | 11.2* | -2.7 | i | 14.6 | -0.3 | 5.6
COc1ccccc1C(=O)O/N=C1/CCCc2c1ccc(OC)c2[N+](=O)[O-] | i | -0.9 | 20.2* | -12.1 | i | -6.0 | 5.6 | 9.1
COc1ccccc1CNC(=O)c1oc2ccc(S(=O)(=O)N3CCOCC3)cc2c1C | i | 4.3 | -0.3 | -8.2 | i | 5.3 | . | .
Cc1ccccc1NC(=O)NC1CCS(=O)(=O)C1 (centres undefined) | i | -2.7 | 1.0 | -6.7 | i | 1.7 | . | .
CC(C)(C)CC(C)(C)c1ccc(OCCOCC[N+](C)(C)Cc2ccccc2)cc1 | 25* | 7.0 | 12.3* | 118.0* | i | 100.0* | 35.3* | i
O=C(NNC(=S)NC(=O)c1cccnc1)c1ccc(Cl)cc1 | i | 0.3 | -3.1 | 17.4 | i | -0.6 | . | .
O=C(Cc1cccs1)Nc1ccc(-c2nnc(-c3ccco3)o2)cc1 | i | 7.0 | 11.1* | -12.2 | i | 14.5 | 4.0 | 6.3
CC(=O)C(=Cc1ccc(C(=O)O)cc1)C(C)=O | i | 11.0 | -1.6 | -10.9 | i | . | . | .
O=C(NCc1ccc(Cl)c(Cl)c1)C1CCCC1 | i | 2.0 | -0.6 | 11.6 | i | -2.2 | . | .
CCOC(=O)c1cnc2ccc(C(=O)OC)cc2c1Nc1ccc(C(=O)O)cc1 | i | 2.1 | 0.7 | -9.7 | i | 4.7 | . | .
